pKd: −log10 of the molar value. In brackets after ≈: the same amount, converted by molar mass.

Data set [1] in a line: Pharmacokinetics in Sprague-Dawley rats. Conditions: rat, in vivo, iv, 2 mg/kg, SD rats, 2 mg/kg IV bolus; for clearance: CL (mL/min/kg); for half-life: t½ (h), terminal half-life.
In a further data set the test system is CT26-Nectin-4 tumors. The data set can be described thus: CT26-Nectin-4 syngeneic tumor model. It counts as in vivo, Balb/c mice. The note with it: 1 and 5 mg/kg QD IP.
For data set [2], the system named is human PBMCs cocultured with HT1376. The data set can be described thus: PBMC/HT1376 coculture cytokine secretion assay. It counts as cell-based. The note with it: anti-CD3 stimulated PBMCs with HT1376. In a few lines: (§1)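 Frozen healthy-donor human PBMCs were thawed, washed in PBS with benzonase and resuspended in RPMI with 10% heat-inactivated FBS, HEPES and glutamine. PBMCs (1 × 10^6/mL) were plated with tumor cells (1 × 10^5/mL) at 10:1, stimulated with soluble anti-CD3 OKT3 (100 ng/mL), and given diluted test compound. Incubation was 2 days at 37 °C, 5% CO2. Supernatant IFNγ and IL-2 were measured by Luminex; four-parameter fit, n = 3.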

For the next data set, the system named is MC38-Nectin-4 tumors. Kind of data set: CIVO intratumoral microdosing pharmacodynamics. The format is in vivo, huCD137 C57Bl/6 mice. The note with it: 1.85 μM microdose, 24 h, IHC; compared to vehicle or MMAE injection sites. In a few lines: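 C57BL/6J-hCD137 mice bearing subcutaneous MC38-Nectin-4 tumors (around 860 mm3; three mice) were anesthetized and microdosed transcutaneously with the CIVO device. Each 2 μL injection held vehicle (25 mM histidine, 10% sucrose pH 7), 120 μM MMAE or 1.85 μM test compound, plus fluorescent tracking microspheres. Tumors were taken 24 h later, formalin-fixed, paraffin-embedded and stained by fluorescent IHC for CD8, GzB and DAPI. CD8+/GzB+ cells were normalized to total CD8+ cells; one-way ANOVA with Dunnett's post-test.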

Data set [3] deals with human PBMCs cocultured with MC38-Nectin-4. The data set can be described thus: PBMC/MC38-Nectin-4 coculture cytokine secretion assay. Conditions: anti-CD3 stimulated; IFNγ after 48 h. It counts as cell-based. In a few lines:
as §1

The target of the next data set is human CD137 (Homo sapiens, UniProt Q07011). Kind of data set: SPR binding to human CD137.
Another data set can be described thus: Thermodynamic solubility. It counts as physicochemical. The note with it: pH 7.4.

As for `CCCC[C@@H]1NC(=O)[C@H](Cc2ccc(O)cc2)NC(=O)[C@@H]2CCCN2C(=O)[C@H](CC(=O)O)NC(=O)[C@H](C)NC(=O)[C@H](Cc2ccccc2)NC(=O)[C@@H]2CSCCC(=O)N3CN(CN(C3)C(=O)CCSC[C@@H](C(=O)N[C@@H](C)C(N)=O)NC1=O)C(=O)CCSC[C@H](NC(C)=O)C(=O)N[C@@H](CC(C)(C)C)C(=O)N1CCC[C@H]1C(=O)N[C@@H](CCC(=O)O)C(=O)N[C@H](CCCCNC(=O)CCc1cn(CCOCCOCCOCCOCCOCCC(=O)N[C@H]3CSCCC(=O)N4CN5CN(C4)C(=O)CCSC[C@H](NC(=O)[C@@H](CC(=O)O)NC(=O)[C@H](Cc4cccc6ccccc46)NC(=O)[C@@H]4CCCN4C3=O)C(=O)N[C@@H](CCSC)C(=O)N[C@@H](CCCCNC(=N)N)C(=O)N[C@@H](CC(=O)O)C(=O)N[C@@H](Cc3c[nH]c4ccccc34)C(=O)N[C@@H](CO)C(=O)N[C@@H]([C@@H](C)O)C(=O)N3CCC[C@H]3C(=O)N3C[C@H](O)C[C@H]3C(=O)N[C@@H](Cc3c[nH]c4ccccc34)C(=O)N[C@H](C(N)=O)CSCCC5=O)nn1)C(=O)N1CCC[C@H]1C(=O)N[C@@H](Cc1ccc(O)cc1)C(=O)N2` [BCY10572], in data set [1], the clearance came to 18 mL/min/kg. In addition, the antitumor activity entry is “Potent antitumor activity” with CT26-Nectin-4 tumors (huCD137-Balb/c mice) and “no BCY10572 antitumor activity” with CT26-Nectin-4 tumors (wt Balb/c mice). Besides, the “secretion of proinflammatory cytokines IFNγ and IL-2” value (from here on “secretion”) in data set [2] was “dose-dependent increase”.

On to `CCCC[C@@H]1NC(=O)[C@H](Cc2ccc(O)cc2)NC(=O)[C@@H]2CCCN2C(=O)[C@H](CC(=O)O)NC(=O)[C@H](C)NC(=O)[C@H](Cc2ccccc2)NC(=O)[C@@H]2CSCCC(=O)N3CN(CN(C3)C(=O)CCSC[C@@H](C(=O)N[C@@H](C)C(N)=O)NC1=O)C(=O)CCSC[C@H](NC(=O)[C@H](C)NC(C)=O)C(=O)N[C@@H]([C@@H](C)CC)C(=O)N[C@@H](CCC(=O)O)C(=O)N[C@@H](CCC(=O)O)C(=O)N[C@H](CCCCNC(=O)CCc1cn(CCOCCOCCOCCN(CCOCCOCCOCCC(=O)N[C@H]3CSCCC(=O)N4CN5CN(C4)C(=O)CCSC[C@H](NC(=O)[C@@H](CC(=O)O)NC(=O)[C@H](Cc4cccc6ccccc46)NC(=O)[C@@H]4CCCN4C3=O)C(=O)N[C@@H](CCSC)C(=O)N[C@@H](CCCCNC(=N)N)C(=O)N[C@@H](CC(=O)O)C(=O)N[C@@H](Cc3c[nH]c4ccccc34)C(=O)N[C@@H](CO)C(=O)N[C@@H]([C@@H](C)O)C(=O)N3CCC[C@H]3C(=O)N3C[C@H](O)C[C@H]3C(=O)N[C@@H](Cc3c[nH]c4ccccc34)C(=O)N[C@H](C(N)=O)CSCCC5=O)CCOCCOCCOCCn3cc(CCC(=O)NCCCC[C@H]4NC(=O)[C@H](CCC(=O)O)NC(=O)[C@H](CCC(=O)O)NC(=O)[C@H]([C@@H](C)CC)NC(=O)[C@@H](NC(=O)[C@H](C)NC(C)=O)CSCCC(=O)N5CN6CN(C5)C(=O)CCSC[C@H](NC(=O)[C@H](Cc5ccc(O)cc5)NC(=O)[C@H](CCC(N)=O)NC4=O)C(=O)N[C@@H](Cc4ccccc4)C(=O)N[C@@H](C)C(=O)N[C@@H](CC(=O)O)C(=O)N4CCC[C@H]4C(=O)N[C@@H](Cc4ccc(O)cc4)C(=O)N[C@@H](CCCC)C(=O)N[C@H](C(=O)N[C@@H](C)C(N)=O)CSCCC6=O)nn3)nn1)C(=O)N[C@@H](CCC(N)=O)C(=O)N[C@@H](Cc1ccc(O)cc1)C(=O)N2` [BCY11864], for which the “proportion of CD8+/GzB+ double positive cells of total CD8+ cells” value with MC38-Nectin-4 tumors is reported as “increase”. For the same molecule, the “functional activity in PBMCs cocultured with MC38-Nectin-4” value in data set [3] was “functionally active”. The molecule also had a half-life in data set [1] of 0.95 h. Moreover, in data set [2], the “secretion” value was “dose-dependent increase”.

`CCCC[C@@H]1NC(=O)[C@H](Cc2ccc(O)cc2)NC(=O)[C@@H]2CCCN2C(=O)[C@H](CC(N)=O)NC(=O)[C@H](C)NC(=O)[C@H](Cc2ccccc2)NC(=O)[C@@H]2CSCCC(=O)N3CN(CN(C3)C(=O)CCSC[C@H](NC(C)=O)C(=O)N[C@@H](CC(C)(C)C)C(=O)N3CCC[C@H]3C(=O)N[C@@H](CCC(=O)O)C(=O)N[C@H](CCCCNC(=O)CCc3cn(CCOCCOCCOCCN(CCOCCOCCOCCC(=O)N[C@H]4CSCCC(=O)N5CN6CN(C5)C(=O)CCSC[C@H](NC(=O)[C@@H](CC(=O)O)NC(=O)[C@H](Cc5cccc7ccccc57)NC(=O)[C@@H]5CCCN5C4=O)C(=O)N[C@@H](CCSC)C(=O)N[C@@H](CCCCNC(=N)N)C(=O)N[C@@H](CC(=O)O)C(=O)N[C@@H](Cc4c[nH]c5ccccc45)C(=O)N[C@@H](CO)C(=O)N[C@@H]([C@@H](C)O)C(=O)N4CCC[C@H]4C(=O)N4C[C@H](O)C[C@H]4C(=O)N[C@@H](Cc4c[nH]c5ccccc45)C(=O)N[C@H](C(N)=O)CSCCC6=O)CCOCCOCCOCCn4cc(CCC(=O)NCCCC[C@H]5NC(=O)[C@H](CCC(=O)O)NC(=O)[C@@H]6CCCN6C(=O)[C@H](CC(C)(C)C)NC(=O)[C@@H](NC(C)=O)CSCCC(=O)N6CN7CN(C6)C(=O)CCSC[C@H](NC(=O)[C@H](Cc6ccc(O)cc6)NC(=O)[C@@H]6CCCN6C5=O)C(=O)N[C@@H](Cc5ccccc5)C(=O)N[C@@H](C)C(=O)N[C@@H](CC(N)=O)C(=O)N5CCC[C@H]5C(=O)N[C@@H](Cc5ccc(O)cc5)C(=O)N[C@@H](CCCC)C(=O)N[C@H](C(N)=O)CSCCC7=O)nn4)nn3)C(=O)N3CCC[C@H]3C(=O)N[C@@H](Cc3ccc(O)cc3)C(=O)N2)C(=O)CCSC[C@@H](C(N)=O)NC1=O` [BCY12486]: the pKd at human CD137 is approximately 8.10.

`CCCC[C@@H]1NC(=O)[C@H](Cc2ccc(O)cc2)NC(=O)[C@@H]2CCCN2C(=O)[C@H](CCC(=O)O)NC(=O)[C@H](C)NC(=O)[C@H](Cc2ccccc2)NC(=O)[C@@H]2CSCCC(=O)N3CN(CN(C3)C(=O)CCSC[C@H](NC(C)=O)C(=O)N[C@@H](CC(C)(C)C)C(=O)N3CCC[C@H]3C(=O)N[C@@H](CCC(=O)O)C(=O)N[C@H](CCCCNC(=O)CCc3cn(CCOCCOCCOCCN(CCOCCOCCOCCC(=O)N[C@H]4CSCCC(=O)N5CN6CN(C5)C(=O)CCSC[C@H](NC(=O)[C@@H](CC(=O)O)NC(=O)[C@H](Cc5cccc7ccccc57)NC(=O)[C@@H]5CCCN5C4=O)C(=O)N[C@@H](CCSC)C(=O)N[C@@H](CCCCNC(=N)N)C(=O)N[C@@H](CC(=O)O)C(=O)N[C@@H](Cc4c[nH]c5ccccc45)C(=O)N[C@@H](CO)C(=O)N[C@@H]([C@@H](C)O)C(=O)N4CCC[C@H]4C(=O)N4C[C@H](O)C[C@H]4C(=O)N[C@@H](Cc4c[nH]c5ccccc45)C(=O)N[C@H](C(N)=O)CSCCC6=O)CCOCCOCCOCCn4cc(CCC(=O)NCCCC[C@H]5NC(=O)[C@H](CCC(=O)O)NC(=O)[C@@H]6CCCN6C(=O)[C@H](CC(C)(C)C)NC(=O)[C@@H](NC(C)=O)CSCCC(=O)N6CN7CN(C6)C(=O)CCSC[C@H](NC(=O)[C@H](Cc6ccc(O)cc6)NC(=O)[C@@H]6CCCN6C5=O)C(=O)N[C@@H](Cc5ccccc5)C(=O)N[C@@H](C)C(=O)N[C@@H](CCC(=O)O)C(=O)N5CCC[C@H]5C(=O)N[C@@H](Cc5ccc(O)cc5)C(=O)N[C@@H](CCCC)C(=O)N[C@H](C(N)=O)CSCCC7=O)nn4)nn3)C(=O)N3CCC[C@H]3C(=O)N[C@@H](Cc3ccc(O)cc3)C(=O)N2)C(=O)CCSC[C@@H](C(N)=O)NC1=O` [BCY12487] had a pKd at human CD137 of approximately 8.10.

For the molecule `CCCC[C@@H]1NC(=O)[C@H](Cc2ccc(O)cc2)NC(=O)[C@@H]2CCCN2C(=O)[C@H](CC(=O)O)NC(=O)[C@H](C)NC(=O)[C@H](Cc2ccccc2)NC(=O)[C@@H]2CSCCC(=O)N3CN(CN(C3)C(=O)CCSC[C@@H](C(N)=O)NC1=O)C(=O)CCSCCC(=O)N[C@@H](CC(C)(C)C)C(=O)N1CCC[C@H]1C(=O)N[C@@H](CCC(=O)O)C(=O)N[C@H](CCCCNC(=O)CCc1cn(CCOCCOCCOCCN(CCOCCOCCOCCC(=O)N[C@H]3CSCCC(=O)N4CN5CN(C4)C(=O)CCSC[C@H](NC(=O)[C@@H](CC(=O)O)NC(=O)[C@H](Cc4cccc6ccccc46)NC(=O)[C@@H]4CCCN4C3=O)C(=O)N[C@@H](CCSC)C(=O)N[C@@H](CCCCNC(=N)N)C(=O)N[C@@H](CC(=O)O)C(=O)N[C@@H](Cc3c[nH]c4ccccc34)C(=O)N[C@@H](CO)C(=O)N[C@@H]([C@@H](C)O)C(=O)N3CCC[C@H]3C(=O)N3C[C@H](O)C[C@H]3C(=O)N[C@@H](Cc3c[nH]c4ccccc34)C(=O)N[C@H](C(N)=O)CSCCC5=O)CCOCCOCCOCCn3cc(CCC(=O)NCCCC[C@H]4NC(=O)[C@H](CCC(=O)O)NC(=O)[C@@H]5CCCN5C(=O)[C@H](CC(C)(C)C)NC(=O)CCSCCC(=O)N5CN6CN(C5)C(=O)CCSC[C@H](NC(=O)[C@H](Cc5ccc(O)cc5)NC(=O)[C@@H]5CCCN5C4=O)C(=O)N[C@@H](Cc4ccccc4)C(=O)N[C@@H](C)C(=O)N[C@@H](CC(=O)O)C(=O)N4CCC[C@H]4C(=O)N[C@@H](Cc4ccc(O)cc4)C(=O)N[C@@H](CCCC)C(=O)N[C@H](C(N)=O)CSCCC6=O)nn3)nn1)C(=O)N1CCC[C@H]1C(=O)N[C@@H](Cc1ccc(O)cc1)C(=O)N2` [BCY12587], in data set [1], the clearance was 4.5 mL/min/kg and the half-life is 17 h. For the same molecule, the “secretion” value in data set [2] is on record as “dose-dependent increase”. In “Thermodynamic solubility”, this molecule showed a thermodynamic solubility of 3100 µg/mL (≈ 446 µM).

These data come from PMC9340768 (Journal of Medicinal Chemistry, 2022).
